Two compounds from PMC11256359 (Biochemistry, 2024) can be followed below.

Numbering of substitutions follows the chain as printed.

Format in all cases: binding
Assay [1] addresses T1, hOTC (human ornithine transcarbamylase) (Homo sapiens, UniProt P00480, C303A).
T1 sequence (P00480 33-354 C303A): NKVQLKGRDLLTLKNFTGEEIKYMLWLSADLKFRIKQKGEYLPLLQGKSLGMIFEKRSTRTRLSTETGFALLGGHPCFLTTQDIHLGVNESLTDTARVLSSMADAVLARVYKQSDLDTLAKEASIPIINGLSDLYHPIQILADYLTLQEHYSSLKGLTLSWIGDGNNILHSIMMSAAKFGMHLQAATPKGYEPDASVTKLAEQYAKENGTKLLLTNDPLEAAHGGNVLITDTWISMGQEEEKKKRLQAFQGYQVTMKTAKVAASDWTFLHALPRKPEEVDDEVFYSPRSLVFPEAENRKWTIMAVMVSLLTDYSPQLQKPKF
The assay is described as follows: microscale thermophoresis, label-free. In a few lines:
(§1)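 His-tagged human OTC (WT or variants) expressed in BL21(DE3) Tuner cells with pGro7 chaperones and purified by one-step nickel chromatography. Ligand: substrate CP, serially diluted. Protein was diluted to 500 nM in 50 mM HEPES, 150 mM NaCl, 0.05% Tween, 2 mM EDTA, then mixed with CP to 250 nM final. Incubated ≥5 min at room temperature. Kd was measured by label-free MST on intrinsic tryptophan fluorescence.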

Assay [2] deals with T2, hOTC (human ornithine transcarbamylase) (Homo sapiens, UniProt P00480).
T2 sequence (P00480 33-354): T1 sequence (P00480 33-354 C303A) with A271C
As to the kind of experiment: microscale thermophoresis, label-free.

For assay [3], the target named is T3, hOTC (human ornithine transcarbamylase) (Homo sapiens, UniProt P00480, D263N).
T3 sequence (P00480 33-354 D263N): T1 sequence (P00480 33-354 C303A) with D231N, A271C
As to the kind of experiment: microscale thermophoresis, label-free. The gist of the method: as §1

The target in assay [4] is T4, hOTC (human ornithine transcarbamylase) (Homo sapiens, UniProt P00480, H107N).
T4 sequence (P00480 33-354 H107N): T1 sequence (P00480 33-354 C303A) with H75N, A271C
As to the kind of experiment: microscale thermophoresis, label-free. In a few lines: as §1

Assay [5] deals with T5, hOTC (human ornithine transcarbamylase) (Homo sapiens, UniProt P00480, H302L).
T5 sequence (P00480 33-354 H302L): T1 sequence (P00480 33-354 C303A) with H270L, A271C
The assay is described as follows: microscale thermophoresis, label-free. The gist of the method:
as §1

Assay [6] concerns the target T6, hOTC (human ornithine transcarbamylase) (Homo sapiens, UniProt P00480, D263A).
T6 sequence (P00480 33-354 D263A): T1 sequence (P00480 33-354 C303A) with D231A, A271C
The assay is described as follows: microscale thermophoresis, label-free. The gist of the method:
as §1

The target of assay [7] is T2, hOTC (human ornithine transcarbamylase). As to the kind of experiment: thermal shift assay. As to conditions: 10 mM L-norvaline with carbamoyl phosphate present; 4 µM enzyme; storage buffer.

`NC(=O)OP(=O)(O)O` [CP, carbamoyl phosphate]: the Kd in assay [1] worked out at 190 nM; in assay [2], 230 nM; in assay [3] it was 320 nM; in assay [4], 25000 nM; in assay [5], 110000 nM; in assay [6], 430 nM.

Regarding `CCC[C@H](N)C(=O)O` [NVA, L-norvaline], the “Tm increase relative to CP alone” value in assay [7] stood at 2 °C.
